Assay outcomes deposited in PubChem BioAssay by The Scripps Research Institute Molecular Screening Center.
A selection: hits, their analogues and other compounds. The true share with any hit is near 1.8%.
CHRM5 antagonist: CHRM5 antagonism in calcium assay | P08912 | AID 624040 | inhibition, % at 3 µM | CHO-hM5 cells, Fluo-8 calcium fluorescence, ACh EC80 | 360,000 tested, 0.59% active;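 active means inhibition above a per-plate cutoff, the mean of that plate's test compounds plus 3 SD, cut at about 27% in these data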;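 further: 0% = acetylcholine EC80 with DMSO and 100% = DMSO without agonist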
Target sequence (P08912 whole entry, looked up): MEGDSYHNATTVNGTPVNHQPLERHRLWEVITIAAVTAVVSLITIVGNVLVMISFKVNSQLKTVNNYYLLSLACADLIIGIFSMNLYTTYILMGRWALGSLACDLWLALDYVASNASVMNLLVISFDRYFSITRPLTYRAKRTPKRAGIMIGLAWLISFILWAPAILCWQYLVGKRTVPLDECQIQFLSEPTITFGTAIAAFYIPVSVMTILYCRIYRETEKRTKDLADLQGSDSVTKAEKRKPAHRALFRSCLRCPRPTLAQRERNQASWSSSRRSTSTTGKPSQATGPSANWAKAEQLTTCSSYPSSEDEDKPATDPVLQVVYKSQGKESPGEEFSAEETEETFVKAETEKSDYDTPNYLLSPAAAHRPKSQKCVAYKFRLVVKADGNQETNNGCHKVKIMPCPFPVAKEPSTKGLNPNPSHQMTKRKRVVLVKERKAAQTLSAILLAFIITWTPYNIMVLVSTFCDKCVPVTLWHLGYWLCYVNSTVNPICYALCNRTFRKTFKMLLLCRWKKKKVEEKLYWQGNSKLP
M5 PAM: positive allosteric modulators of human muscarinic M5 receptor. CHO-K1 hM5, Fluo-8 calcium, ACh EC20 PAM; 0% = ACh EC20, 100% = ACh EC100. 360,000 tested, 0.3% active. activation, % at 3 µM. AID 624038. P08912;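 active means activation above the run cutoff, the mean activation of all test compounds plus 3 SD, cut at about 18% in these data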
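System: CHO-K1 cell line with stable human muscarinic M5 receptor expression | Also added: EC20 acetylcholine as agonist stimulus | Compound: One concentration, 3 µM final (nominal) | Timing: Fluo-8 loading 80 min at 37 °C plus 30 min room temperature | Measured by: Fluo-8 calcium dye fluorescence, kinetic read | Read-out basis: % activation, ACh-normalized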
M5 ag: agonists of human muscarinic M5 receptor (CHRM5) | P08912 | CHO-K1 hM5 cells, Fluo-8 calcium fluorescence; 0% DMSO wells, 100% maximal acetylcholine response | activation, % at 3 µM | 360,000 tested, 0.19% active;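 active means activation above the run's mean over test compounds plus 3 SD, cut at about 23% in these data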;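 further: signal is peak over basal fluorescence ratio across the kinetic read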
CHRM4 antagonist: antagonists of human muscarinic M4 receptor (CHRM4) | P08173 | CHO-hM4 cells, ACh EC80, Fluo-8 calcium fluorescence | inhibition, % at 3 µM | 360,000 tested, 0.73% active;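 active means inhibition above its plate's cutoff, the mean inhibition of sample wells plus 3 SD, cut at about 27% in these data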;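 further: 0% = acetylcholine EC80 with DMSO and 100% = DMSO without agonist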
M4 ag: agonists of human muscarinic M4 receptor (CHRM4). P08173. CHO-K1 hM4/Gqi5, Fluo-8 calcium fluorescence; vehicle 0%, full acetylcholine response 100%. activation, % at 3 µM. 360,000 tested, 0.14% active;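 active means activation above the run mean over all test wells plus 3 SD, cut at about 32% in these data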;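 further: peak over basal fluorescence ratio per well then scaled between controls; 0% = DMSO wells and 100% = acetylcholine at EC100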
CHRM4 PAM: potentiates acetylcholine response at human M4 receptor; AID 624126; activation, % at 3 µM; CHO-K1 hM4/Gqi5, Fluo-8 calcium fluorescence, ACh EC20; 0% = ACh EC20, 100% = maximal ACh; 360,000 tested, 0.4% active; P08173;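 active means activation above its plate's cutoff, the mean activation of sample wells plus 3 SD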
* hit, by the source's call.

SMILES	CHRM5 antagonist	M5 PAM	M5 ag	CHRM4 antagonist	M4 ag	CHRM4 PAM
CNc1nc(NCc2ccccc2)c2ccccc2n1	-5.8	1.4	0.9	1.9	6.3	-5.3
CCCCCCCCCn1c2c(c(=N)c3c1CCC3)CCCC2	58.2*	-15.6	-2.0	63.3*	19.9	-20.2
CC(C)(C)c1ccc(OCCC(=O)OCC(=O)N2c3ccccc3NC(=O)C2(C)C)cc1	36.1*	-35.1	3.4	58.7*	24.2	-13.0
Cc1cccc(C)c1NC(=O)CN(C)C(=O)CC1CC2CCC1C2 (stereo unspecified)	9.2	4.3	-0.9	-9.9	0.7	5.7
C=CCNC(=S)Nc1ccc(Cl)cc1	6.0	4.8	-1.2	-9.2	2.3	-0.7
C=CCNc1nnc(SCC(=O)N2CCC(C(N)=O)CC2)s1	7.5	-1.6	2.3	9.3	0.1	1.7
O=C(Cn1c2ccccc2c2nc3n(c(=O)c21)CCS3)Nc1ccccc1C(F)(F)F	8.3	19.2*	10.9	-7.4	4.0	9.8
COc1cc(OC)c(N(C)S(=O)(=O)c2cccc(C(=O)OCC(=O)NCc3ccco3)c2)cc1Cl	12.8	-17.1	-1.1	-2.6	13.8	-18.7
O=[N+]([O-])c1ccc(COc2cccnc2)cc1	2.8	-2.7	0.3	-7.1	1.9	-4.1
CC(OC(=O)CCCN=C1NS(=O)(=O)c2ccccc21)C(=O)N(C)c1ccccc1 (stereo unspecified)	2.7	1.7	-1.1	-12.3	1.8	1.2
CCN(CC)c1ccc(/C=C2/SC(=O)N(C(C)C)C2=O)o1	10.9	1.9	2.2	41.0*	3.3	-4.2
C#CCOC(=O)CCCC(=O)NCCCCCCCC	0.4	27.0*	9.4	-11.6	0.6	11.9
COc1ccc(N2Cc3ccc(OC)c(OC)c3C2=O)cc1	16.1	-9.3	-2.8	59.8*	0.0	-17.8
O=C1C=C(N2CCOCC2)c2ccccc2C1=O	4.8	4.4	1.7	-6.2	2.4	6.1
CCOC(=O)C1CCN(c2cc3c(cc2NC(=O)c2ccccc2Cl)n(C)c(=O)n3C)CC1	26.1	-11.6	-6.6	9.3	11.8	-7.7
CCOC(=O)C(=O)Nc1ccc(OC)c(Cl)c1	5.2	0.5	-3.0	-3.3	2.4	23.1*
CS(=O)(=O)N(CC(=O)Nc1ccccc1C(=O)NCCc1ccccc1)c1ccc2c(c1)OCCO2	-3.1	-8.5	3.7	41.3*	0.7	-14.1
Cc1onc(-c2c(F)cccc2Cl)c1C(=O)Nc1nnc(C(F)(F)F)s1	29.0*	-11.5	6.4	1.3	14.5	-3.0
CCc1c(O)nc(SCC(=O)Nc2ccc(OC)cc2)n(C2CCCCC2)c1=O	0.0	-0.4	3.0	-7.0	-2.4	8.2
COc1ccc(C2(C)NC(=O)N(CC(=O)Nc3cccnc3Cl)C2=O)cc1 (stereo unspecified)	4.3	-4.2	9.9	3.8	2.4	-2.1
CC(=O)Nc1ccc(/C=N/N2CCCCC2)cc1	-17.3	19.8*	14.9	2.2	1.0	-11.2
CNC(C)C(=O)NC(C(=O)N1CCCC1C(=O)Nc1ccc2ncccc2c1)C(C)C (stereo unspecified)	-4.8	13.5	1.7	-14.3	-0.5	28.9*
CCc1ccccc1NC(=O)CSc1nnc(-c2cc(C)[nH]n2)n1N	-2.5	5.8	-6.2	5.2	-0.9	-2.0
CCC(C)N1CNc2c(c(=O)[nH]c(=S)n2-c2cccc(C)c2)C1 (stereo unspecified)	35.3*	22.8*	9.1	-8.3	3.5	15.0
CC1(Oc2cccc(F)c2)CCN(Cc2csc3ccccc23)C1 (stereo unspecified)	-2.2	-2.6	-1.6	7.4	-1.6	-3.9
SMILES	CHRM5 antagonist	M5 PAM	M5 ag	CHRM4 antagonist	M4 ag	CHRM4 PAM
O=C(Nc1ccccc1Cl)c1cc(S(=O)(=O)N2CCCC(C(=O)O)C2)ccc1F (stereo unspecified)	4.5	-3.5	1.9	-17.8	-0.8	51.4*
O=C(O)CC1CCC1CC(=O)O (stereo unspecified)	8.4	2.1	3.8	-9.4	0.3	1.2
Cc1cc2cc(CNC(=O)c3ccc(S(=O)(=O)N4CCCCC4)cc3)ccc2n1C	-0.2	-7.6	2.0	15.9	6.5	-7.4
C[C@H](CO)N1C[C@H](C)[C@@H](CN(C)C(=O)NC2CCCCC2)Oc2ccc(NC(=O)CCC(F)(F)F)cc2C1=O	-0.8	7.0	2.2	-0.1	1.7	24.3*
CC(=O)OCc1c(C(F)(F)F)nn(C)c1SCc1ccc(Cl)cc1	9.9	-21.0	-7.5	56.0*	-3.1	-23.9
CCOC(=O)C1CCCN(CCc2ccccc2)C1 (stereo unspecified)	20.3	-31.7	-16.8	36.7*	0.6	-15.2
O=C(Nc1ccc(Cl)c(S(=O)(=O)N2CCCCC2)c1)c1ccco1	16.5	0.6	-1.7	8.0	4.5	0.5
CCCCOCCCNc1ncnc2c1[nH]c1ccccc12	28.3*	-17.6	5.7	31.4*	20.5	-28.0
CN(C(=O)Cn1nc(C(=O)O)c2ccccc2c1=O)C1(C#N)CCCCC1	3.1	5.0	0.5	-26.4	0.9	23.3*
CCCS(=O)(=O)NC(=O)C1(C)CCN(C(=O)c2cccc(C)c2C)C1 (stereo unspecified)	-6.2	-0.8	-0.4	-10.6	0.9	18.8*
Oc1ccc(Cl)cc1Cc1cc(Cl)ccc1O	11.0	-13.5	4.7	27.3*	25.6	-14.8
OC[C@@H]1CN(Cc2ccccc2)C[C@H](n2cnc3c(N4CCN(c5ccccc5)CC4)ncnc32)O1	7.5	-5.8	4.6	-17.0	14.4	-5.5
CC(C)C1Cc2[nH][nH]c(=O)c2C(C2CC2)O1 (stereo unspecified)	-5.4	3.0	2.4	-4.3	1.4	14.0
C=CCNC(=O)c1ccc(CN2CCC(Cc3ccccc3)CC2)cc1	-5.5	-18.6	-23.1	28.2*	2.2	-16.4
Cc1csc(-c2ccc3cc(Cl)cc(Cl)c3n2)n1	-13.5	4.7	-0.1	-11.5	1.4	20.9*
Cc1ccc2c(c1)C(=O)C(=O)N2Cc1ccc(Cl)cc1	-0.4	-3.3	34.5*	1.4	8.2	-3.9
O=c1c(/C=C(\O)c2ccccc2)nc2ccccc2n1-c1ccccc1	5.4	-1.3	-1.3	38.6*	26.2	3.7
